# Measurements as given in article PMC3594512 (Bioorganic & medicinal chemistry, 2013).
# Entries after “also recorded” stand apart in the source; their conditions may differ.
# Tests used:
# [1] = test system: human H69; conditions: relative to NQVANHQ-NH2; due to non-specific binding, ref [15b]; cited from earlier work
# [2] = test system: H69 RNA; conditions: relative to NQVANHQ-NH2 (1:1), ref [15b]; cited from earlier work
# [3] = test system: F-TAR RNA; experiment: TentaGel bead fluorescence assay with F-TAR RNA; type: binding; conditions: peptide on TentaGel beads, fluorescence microscopy
# [4] = TentaGel bead control with free fluorescein; type: binding; conditions: peptide on TentaGel beads; fluorescence microscopy
# In short: (§1)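 Peptide beads were washed free of DMF, blocked 3 h in SuperBlock (PBS, 0.05% Tween-20) and rinsed with water. About 10–12 beads were shaken with fluorescent probe for 24 h at 4 °C, with fresh probe added for repeated cycles. Beads were then water-washed and viewed by fluorescence microscopy. Peptide-free beads set background. Labelled RNAs were gel-purified (20% denaturing PAGE), stored in 10 mM HEPES pH 7.4 and renatured.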
# [5] = test system: F-18S RNA (human A-site rRNA); experiment: TentaGel bead fluorescence assay with F-18S RNA; type: binding; conditions: peptide on TentaGel beads; fluorescence microscopy
# In short: as §1
# [6] = test system: F-H69 (fluorescein-labeled Ψm^3ΨΨ); experiment: Quantum dot; type: binding, E. coli; conditions: Qdot analysis; 1 nM F-H69, 1 nM Qdot 655, 16 h at 4 °C
# In short: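 F-H69 was pre-incubated 1 h at 4 °C with anti-fluorescein Qdot 655, then with beads 16 h at 4 °C. Washes: PBS, SuperBlock, then 0.005% TX-100. Per-bead Qdot (em 655 nm) and fluorescein (em 521 nm) pixel intensities (1–255) taken at predefined exposures. Peptide-free beads served as control.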
Substance,selectivity with human H69 [1],stoichiometry with H69 [2],on-bead interaction with F-TAR RNA [3],on-bead interaction with free fluorescein [4],on-bead interaction with F-18S RNA [5],bead intensity compared with STYTSVS beads [6],on-bead interaction with F-TAR RNA ([3]; listed as STYSTVS)
neomycin,lower selectivity with human H69,higher stoichiometries,,,,,
NQVANHQ,,,did not show any interaction; also recorded: do not show any fluorescence,do not show any fluorescence,did not show any interaction; also recorded: do not show any fluorescence,higher than STYTSVS beads,
STYTSVS,,,with the exception those containing STYTSVS and F-TAR RNA,do not show any fluorescence,do not show any fluorescence,,showed interaction
